Here are results for six compounds from ChEMBL document CHEMBL5226372, “Tuaimenals B-H, Merosesquiterpenes from the Irish Deep-Sea Soft Coral Duva florida with Bioactivity against Cervical Cancer Cell Lines” (J Nat Prod, 2023).

Activity calls are given as the source filed them. The calls are words filed in the database; no cut-off is given here.

One assay relates to Enterococcus faecium. The assay is described as follows: Antibacterial activity against Enterococcus faecium. Type of assay: functional, organism-based.
The next assay relates to Human orthopneumovirus. Put plainly: Antiviral activity against human respiratory syncytial virus. The format is functional, organism-based.
For the next assay, the system named is Acinetobacter baumannii. The assay is described as follows: Antibacterial activity against Acinetobacter baumannii. Type of assay: functional, organism-based.
For another assay, the system named is Candida. The assay is described as follows: Antifungal activity against Candida. The format is functional, organism-based.
The test system of another assay is Staphylococcus aureus. The assay is described as follows: Antibacterial activity against Staphylococcus aureus. The format is functional, organism-based.
The next assay deals with Pseudomonas aeruginosa. The assay is described as follows: Antibacterial activity against Pseudomonas aeruginosa. The format is functional, organism-based.
In another assay the test system is Klebsiella pneumoniae. Put plainly: Antibacterial activity against Klebsiella pneumoniae. The format is functional, organism-based.
For assay [1], the system named is Ca-Ski. Put plainly: Antiproliferative activity against HPV-positive human Ca-Ski cells assessed as inhibition of cell growth incubated for 48 hrs by WST-1 assay. The format is functional, cell-based. An outline of the steps:
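CaSki cells were grown in RPMI 1640 with 10% FBS, kept below passage 10, at 37 °C and 5% CO2. They were seeded at 1000–3000 cells/well (about 50% confluence) and treated with 12 serial dilutions from 200 to 2 μM in DMSO (N = 3), with DMSO and 50 μM etoposide controls. After 48 h, 2 h WST-1 was read at 450/600 nm, normalized, and fitted by nonlinear regression.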
A general note: Tetrazolium assays rely on reduction of a dye to a coloured formazan, in cell work by metabolically active cells.

The subject of the next assay is Enterobacter sp. The assay is described as follows: Antibacterial activity against Enterobacter sp. Type of assay: functional, organism-based.
For assay [2], the system named is Mycobacterium tuberculosis. Put plainly: Antibacterial activity against Mycobacterium tuberculosis. The format is functional, organism-based.
The subject of assay [3] is C-33-A. Put plainly: Antiproliferative activity against HPV-negative human C-33-A cells assessed as inhibition of cell growth incubated for 48 hrs by WST-1 assay. The format is functional, cell-based. The gist of the method:
(§1)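 CaSki cells (RPMI 1640) and C33A cells (DMEM), passage <10, kept at 37 °C in 5% CO2. Cells were seeded at 1000–3000 per well to reach 50% confluency, then treated 48 h with serial dilutions from 200 to 2 μM in DMSO (N = 3). WST-1 was read after 2 h at 450/600 nm. Absorbances were normalized and EC50 came from nonlinear regression.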

Assay [4] deals with Ca-Ski. Put plainly: Antiproliferative activity against HPV-positive human Ca-Ski cells assessed as inhibition of cell growth at 50 uM incubated for 48 hrs by WST-1 assay. Type of assay: functional, cell-based.
Assay [5] concerns C-33-A. Put plainly: Antiproliferative activity against HPV-negative human C-33-A cells assessed as inhibition of cell growth at 50 uM incubated for 48 hrs by WST-1 assay. Type of assay: functional, cell-based. The gist of the method:
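C33A cells in DMEM, seeded at 1000–3000 per well and exposed to 50 μM etoposide as the positive control alongside a DMSO negative control (N = 3). Proliferation was read by WST-1 after 48 h treatment plus 2 h reagent incubation, at 450/600 nm. End-point absorbances were normalized.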

A short description of assay [6]: Selectivity ratio of EC50 for antiproliferative activity against HPV-positive human Ca-Ski cells to EC50 for antiproliferative activity against HPV-negative human C-33-A cells. The format is functional. The gist of the method:
as §1

For `CC(C)=CCC/C(C)=C/CC/C(C)=C/Cc1c(O)c(O)c(C)c(O)c1C=O`, the outcome with Enterococcus faecium, with Human orthopneumovirus, with Acinetobacter baumannii, in the assay with Candida, in the assay with Staphylococcus aureus and in the assay with Pseudomonas aeruginosa was inactive. The outcome (in the assay with Klebsiella pneumoniae; in the assay on Enterobacter sp.; in assay [2]) was inactive. Further, the values for the EC50 with Ca-Ski [1] and in the assay on C-33-A [3] were 23 µM and 14 µM, respectively.

`COc1cc([C@@H]2c3cc4c(cc3[C@@H](O[C@@H]3O[C@@H]5CO[C@@H](C)O[C@H]5[C@H](O)[C@H]3O)[C@H]3COC(=O)[C@H]23)OCO4)cc(OC)c1O`: the result in the assay on Ca-Ski [4] and in the assay on C-33-A [5] was Active.

On to `CC(C)=CCC/C(C)=C/CCC1(C)C=Cc2c(C=O)c(O)c(C)c(O)c2O1` (stereo not drawn), for which the outcome with Enterococcus faecium, in the assay on Human orthopneumovirus, in the assay with Acinetobacter baumannii, in the assay with Candida, in the assay on Staphylococcus aureus and in the assay with Pseudomonas aeruginosa was inactive. Besides, the outcome (in the assay on Klebsiella pneumoniae; with Enterobacter sp.; in assay [2]) was inactive. For the same compound, the EC50 (commonly the midpoint of the concentration-response curve) in the assay on Ca-Ski [1] was 46 µM; in the assay on C-33-A [3] it was 58 µM.

Regarding `CC(=O)Oc1cc(C)c(O)c2c1C=CC(C)(CC/C=C(\C)CCC=C(C)C)O2` (stereo not drawn), the outcome with Enterococcus faecium, in the assay on Human orthopneumovirus, with Acinetobacter baumannii, in the assay with Candida, in the assay with Staphylococcus aureus and in the assay on Pseudomonas aeruginosa was inactive. Moreover, the outcome (with Klebsiella pneumoniae; in the assay on Enterobacter sp.; in assay [2]) was inactive. Further, the EC50 with Ca-Ski [1] was determined as 25 µM; with C-33-A [3], 14 µM.

With `COc1cc(C)c(O)c2c1C=CC(C)(CC/C=C(\C)CCCC(C)(C)OC(C)=O)O2` (stereo not drawn), the result in the assay with Enterococcus faecium, in the assay on Human orthopneumovirus, in the assay with Acinetobacter baumannii, with Candida, with Staphylococcus aureus and in the assay with Pseudomonas aeruginosa was inactive. The result (with Klebsiella pneumoniae; in the assay with Enterobacter sp.; in [2]) was inactive. Further, in assay [6], the “Ratio EC50” value was found to be 500. Besides, the EC50 is 20 µM with Ca-Ski [1] and 0.04 µM in the assay with C-33-A [3].

On to `COc1cc(C)c(O)c2c1C=CC(C)(CC/C=C(\C)CCCC(C)(C)O)O2` (stereo not drawn), for which the outcome in the assay on Enterococcus faecium, with Human orthopneumovirus, in the assay with Acinetobacter baumannii, with Candida, with Staphylococcus aureus and in the assay with Pseudomonas aeruginosa was inactive. For the same compound, the outcome (in the assay with Klebsiella pneumoniae; with Enterobacter sp.; in assay [2]) was inactive. In addition, the EC50 in the assay with Ca-Ski [1] came out at 41 µM; in the assay on C-33-A [3] it was 38 µM.
